# Experimental data as given in ChEMBL document CHEMBL1140872, “Discovery of a potent and selective inhibitor for human carbonyl reductase 1 from propionate scanning applied to the macrolide zearalenone” (Bioorg Med Chem, 2009).
# Legend:
# [1] = target: Casein kinase I isoform gamma-1 (Homo sapiens) (UniProt Q9HCP0); assay: Binding affinity to human recombinant CSNK1G1 expressed in Escherichia coli assessed as thermal shift by differential scanning fluorimetry
# Outline: (§1)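 Thermal-shift (DSF) binding assay with purified recombinant catalytic domains or proteins carrying an N- or C-terminal His6 tag or GST fusion. Purity was >95% by SDS/PAGE and identity was confirmed by MS. Protein was at 2 µM final in 10 mM HEPES pH 7.5 and 150 mM NaCl. Tm shift is reported, with 2 °C as the threshold for binding.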
# [2] = target: T1, Carbonyl reductase [NADPH] 1 (Homo sapiens) (UniProt P16152); assay: Binding affinity to human recombinant carbonyl reductase 1 expressed in Escherichia coli assessed as thermal shift by differential scanning fluorimetry in absence of cofactor; outline: as §1
# T1 sequence (whole entry): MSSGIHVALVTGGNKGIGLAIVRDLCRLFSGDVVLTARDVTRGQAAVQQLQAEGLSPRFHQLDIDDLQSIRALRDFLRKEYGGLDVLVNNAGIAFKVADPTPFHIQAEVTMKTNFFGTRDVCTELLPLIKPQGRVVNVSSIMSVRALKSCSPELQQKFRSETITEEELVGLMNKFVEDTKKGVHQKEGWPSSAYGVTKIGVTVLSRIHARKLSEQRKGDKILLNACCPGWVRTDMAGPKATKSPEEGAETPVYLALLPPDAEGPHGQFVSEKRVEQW
# [3] = target: Serine/threonine-protein kinase pim-1 (Homo sapiens) (UniProt P11309); assay: Binding affinity to human recombinant PIM1 expressed in Escherichia coli assessed as thermal shift by differential scanning fluorimetry; outline: as §1
# [4] = target: Mitogen-activated protein kinase 11 (Homo sapiens) (UniProt Q15759); assay: Binding affinity to human recombinant MAPK11 expressed in Escherichia coli assessed as thermal shift by differential scanning fluorimetry; outline: as §1
# [5] = target: Mitogen-activated protein kinase 6 (Homo sapiens) (UniProt Q16659); assay: Binding affinity to human recombinant MAPK6 expressed in Escherichia coli assessed as thermal shift by differential scanning fluorimetry; outline: as §1
# [6] = target: T2, Serine/threonine-protein kinase PLK4 (Homo sapiens) (UniProt O00444); assay: Binding affinity to human recombinant PLK4 expressed in Escherichia coli assessed as thermal shift by differential scanning fluorimetry; outline: as §1
# T2 sequence (whole entry): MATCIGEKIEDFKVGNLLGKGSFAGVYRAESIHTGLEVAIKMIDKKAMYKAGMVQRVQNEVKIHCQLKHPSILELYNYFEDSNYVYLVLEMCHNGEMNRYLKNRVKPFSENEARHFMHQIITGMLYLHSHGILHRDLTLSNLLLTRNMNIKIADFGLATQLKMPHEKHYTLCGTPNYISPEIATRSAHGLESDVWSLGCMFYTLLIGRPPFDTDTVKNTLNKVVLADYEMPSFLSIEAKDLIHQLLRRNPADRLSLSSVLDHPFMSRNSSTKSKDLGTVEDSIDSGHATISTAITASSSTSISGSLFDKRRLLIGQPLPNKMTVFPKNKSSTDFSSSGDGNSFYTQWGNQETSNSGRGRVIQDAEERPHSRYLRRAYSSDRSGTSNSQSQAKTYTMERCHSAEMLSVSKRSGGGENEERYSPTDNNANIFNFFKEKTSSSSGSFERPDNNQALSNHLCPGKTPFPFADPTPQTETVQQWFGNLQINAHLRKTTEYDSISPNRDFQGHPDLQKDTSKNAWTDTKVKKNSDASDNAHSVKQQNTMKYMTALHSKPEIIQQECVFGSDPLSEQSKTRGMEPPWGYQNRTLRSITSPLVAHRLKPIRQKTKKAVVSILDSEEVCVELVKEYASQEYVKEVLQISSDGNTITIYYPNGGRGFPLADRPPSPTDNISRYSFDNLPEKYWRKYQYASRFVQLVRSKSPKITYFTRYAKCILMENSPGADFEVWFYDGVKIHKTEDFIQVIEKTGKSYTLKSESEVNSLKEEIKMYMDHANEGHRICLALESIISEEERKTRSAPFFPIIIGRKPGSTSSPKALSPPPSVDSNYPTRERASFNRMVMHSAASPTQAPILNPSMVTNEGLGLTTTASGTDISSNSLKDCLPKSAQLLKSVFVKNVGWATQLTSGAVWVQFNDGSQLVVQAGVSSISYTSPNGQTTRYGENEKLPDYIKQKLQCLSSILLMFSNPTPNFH
# [7] = target: T3, Carbonyl reductase [NADPH] 1 (Homo sapiens, UniProt P16152); assay: Binding affinity to human recombinant carbonyl reductase 1 expressed in Escherichia coli assessed as NADPH oxidation using isatin as substrate
# T3 sequence (P16152 whole entry): T1 sequence (whole entry)
# Outline: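 Purified recombinant CBR1 (200 nM) and NADPH were added to compound in 50 mM sodium phosphate, pH 6.8, 1 mM MgCl2. NADPH oxidation was followed as the fluorescence decrease at 460 nm (excitation 355 nm). Rates came from linear regression after normalising to the fluorescence rise at injection. Compounds were titrated at two isatin levels, with no-protein background subtracted. Sigmoidal fit gave IC50, then Ki from the isatin concentration.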
# [8] = target: T1, Carbonyl reductase [NADPH] 1 (Homo sapiens); assay: Binding affinity to human recombinant carbonyl reductase 1 expressed in Escherichia coli assessed as thermal shift by differential scanning fluorimetry in presence of NADP+; outline: as §1
# [9] = target: Heat shock protein HSP90 (Homo sapiens) (UniProt P07900+P08238)
# [10] = target: T4, Carbonyl reductase [NADPH] 3 (Homo sapiens) (UniProt O75828); assay: Binding affinity to human recombinant carbonyl reductase 3 expressed in Escherichia coli assessed as thermal shift by differential scanning fluorimetry in absence of cofactor; outline: as §1
# T4 sequence (whole entry): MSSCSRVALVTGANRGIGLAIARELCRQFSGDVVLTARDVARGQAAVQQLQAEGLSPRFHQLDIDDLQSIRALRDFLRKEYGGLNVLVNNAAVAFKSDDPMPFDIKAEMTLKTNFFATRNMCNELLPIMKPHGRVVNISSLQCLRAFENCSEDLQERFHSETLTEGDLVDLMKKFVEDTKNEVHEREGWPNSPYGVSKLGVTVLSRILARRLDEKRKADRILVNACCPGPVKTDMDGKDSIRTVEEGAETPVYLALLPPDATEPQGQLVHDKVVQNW
# Homo sapiens = species: Homo sapiens; assay: Binding affinity to human recombinant DYRK1 expressed in Escherichia coli assessed as thermal shift by differential scanning fluorimetry; outline: as §1
# [11] = target: T1, Carbonyl reductase [NADPH] 1 (Homo sapiens); assay: Binding affinity to human recombinant carbonyl reductase 1 expressed in Escherichia coli assessed as NADPH oxidation at 200 uM relative to isatin
# Outline: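 Substrate test used 200 nM purified CBR1 and 200 µM NADPH, injected onto compound at 200 µM in 50 mM sodium phosphate pH 6.8 with 1 mM MgCl2. NADPH oxidation was read as the fluorescence decrease at 460 nm (excitation 355 nm). Rate came from linear regression after normalizing to the fluorescence rise on injection. Run in triplicate and expressed as % of the isatin rate.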
# Mitogen-activated protein kinase 6 (Homo sapiens), sequence (Q16659 whole entry): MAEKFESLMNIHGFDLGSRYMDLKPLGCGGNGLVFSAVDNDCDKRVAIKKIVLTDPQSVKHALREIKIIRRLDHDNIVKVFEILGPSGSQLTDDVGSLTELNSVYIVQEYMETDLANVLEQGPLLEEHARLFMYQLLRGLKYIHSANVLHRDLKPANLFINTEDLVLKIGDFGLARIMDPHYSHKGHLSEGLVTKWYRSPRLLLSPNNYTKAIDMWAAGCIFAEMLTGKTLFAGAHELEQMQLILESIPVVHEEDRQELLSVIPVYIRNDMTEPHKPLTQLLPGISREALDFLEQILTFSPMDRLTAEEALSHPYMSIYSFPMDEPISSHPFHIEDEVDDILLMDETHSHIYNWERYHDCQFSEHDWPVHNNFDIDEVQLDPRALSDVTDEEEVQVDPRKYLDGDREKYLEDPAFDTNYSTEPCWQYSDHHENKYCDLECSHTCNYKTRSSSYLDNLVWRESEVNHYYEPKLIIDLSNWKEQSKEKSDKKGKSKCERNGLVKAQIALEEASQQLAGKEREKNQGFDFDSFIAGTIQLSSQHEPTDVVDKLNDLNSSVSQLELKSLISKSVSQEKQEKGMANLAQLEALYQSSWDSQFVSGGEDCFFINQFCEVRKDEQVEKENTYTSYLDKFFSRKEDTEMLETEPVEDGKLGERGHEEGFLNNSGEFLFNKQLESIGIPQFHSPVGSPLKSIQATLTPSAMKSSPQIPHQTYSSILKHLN
# Serine/threonine-protein kinase pim-1 (Homo sapiens), sequence (P11309 whole entry, looked up): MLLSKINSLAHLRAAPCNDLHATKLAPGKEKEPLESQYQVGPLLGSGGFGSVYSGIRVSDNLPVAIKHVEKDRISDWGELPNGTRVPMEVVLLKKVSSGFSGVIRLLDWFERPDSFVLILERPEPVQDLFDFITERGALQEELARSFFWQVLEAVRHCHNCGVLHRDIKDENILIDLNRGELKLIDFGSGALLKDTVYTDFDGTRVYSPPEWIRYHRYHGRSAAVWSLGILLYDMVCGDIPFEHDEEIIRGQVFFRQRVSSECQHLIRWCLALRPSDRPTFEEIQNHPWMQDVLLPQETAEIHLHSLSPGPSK
# Casein kinase I isoform gamma-1 (Homo sapiens), sequence (Q9HCP0 whole entry, looked up, the tested form may be a part, canonical isoform): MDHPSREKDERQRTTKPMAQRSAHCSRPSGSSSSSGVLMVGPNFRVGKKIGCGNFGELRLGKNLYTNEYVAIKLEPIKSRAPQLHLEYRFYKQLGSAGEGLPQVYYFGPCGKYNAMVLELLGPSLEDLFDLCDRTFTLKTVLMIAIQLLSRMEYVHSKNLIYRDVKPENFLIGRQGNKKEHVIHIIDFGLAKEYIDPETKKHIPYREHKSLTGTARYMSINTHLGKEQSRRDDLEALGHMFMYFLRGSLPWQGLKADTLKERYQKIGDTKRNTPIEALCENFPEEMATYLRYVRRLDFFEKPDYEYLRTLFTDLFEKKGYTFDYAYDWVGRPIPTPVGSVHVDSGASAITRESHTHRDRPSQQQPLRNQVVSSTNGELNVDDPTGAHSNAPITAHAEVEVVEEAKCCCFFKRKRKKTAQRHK
# Mitogen-activated protein kinase 11 (Homo sapiens), sequence (Q15759 whole entry): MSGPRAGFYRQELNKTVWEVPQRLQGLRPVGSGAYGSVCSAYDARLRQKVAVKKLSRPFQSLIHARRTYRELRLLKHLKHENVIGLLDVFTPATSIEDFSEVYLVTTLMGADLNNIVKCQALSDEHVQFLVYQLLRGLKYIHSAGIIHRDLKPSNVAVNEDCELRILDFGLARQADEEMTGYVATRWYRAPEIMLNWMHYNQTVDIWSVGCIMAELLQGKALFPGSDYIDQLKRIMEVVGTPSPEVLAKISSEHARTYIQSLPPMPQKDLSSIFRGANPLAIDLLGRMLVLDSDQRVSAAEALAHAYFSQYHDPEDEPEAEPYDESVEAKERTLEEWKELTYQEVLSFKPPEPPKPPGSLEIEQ
Structure (SMILES),Tm [1] [°C],Tm [2] [°C],Tm [3] [°C],Tm [4] [°C],Tm [5] [°C],Tm [6] [°C],IC50 [7] [nM],Ki [7] [nM],Tm [8] [°C],Tm [9] [°C],Tm [10] [°C],Tm (Homo sapiens) [°C],Activity [11] [%]
C[C@H]1CCCC(=O)[C@@H](C)CC/C=C/c2cc(O)cc(O)c2C(=O)O1,< 2,< 2,2.2,< 2,< 2,< 2,210,40,3.9,< 2,< 2,< 2,
COc1cc(O)c2c(c1)/C=C/CC[C@H](C)C(=O)CCC[C@H](C)OC2=O,< 2,< 2,< 2,< 2,< 2,< 2,,,< 2,< 2,< 2,< 2,1.5
COC1=C2C[C@@H](C)C[C@H](OC)[C@H](O)[C@@H](C)/C=C(\C)[C@H](OC(N)=O)[C@@H](OC)/C=C\C=C(/C)C(=O)NC(=CC1=O)C2=O,< 2,< 2,< 2,< 2,< 2,< 2,,,< 2,,< 2,< 2,
COc1cc2c(c(OC)c1)C(=O)O[C@@H](C)CCCC(=O)[C@@H](C)CC/C=C/2,< 2,< 2,< 2,< 2,< 2,< 2,,,< 2,< 2,< 2,< 2,31.3
C[C@@H]1C[C@H]2O[C@@H]2/C=C\C=C\C(=O)Cc2c(Cl)c(O)cc(O)c2C(=O)O1 [RADICICOL],< 2,< 2,< 2,< 2,< 2,< 2,3270,520,4.6,,< 2,< 2,
COc1cc2c(c(OC)c1)C(=O)O[C@@H](C)CCC[C@@H](O)[C@@H](C)CC/C=C/2,< 2,< 2,< 2,< 2,< 2,< 2,,,< 2,< 2,< 2,< 2,
C[C@H]1CCCC(=O)CCC/C=C/c2cc(O)cc(O)c2C(=O)O1,< 2,< 2,3,< 2,< 2,< 2,,,3.6,2.3,< 2,< 2,5.7
